Measured values as given in ChEMBL document CHEMBL1123760, “Synthesis and oral antifungal activity of novel azolylpropanolones and related compounds” (1987).
Converted amounts (≈) assume the structure as drawn.

Key:
Assay type in all cases: functional
[1] = system: Candida albicans; assay: In vitro antifungal activity against Candida albicans
Summary of the method: (§1)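 Broth microdilution MIC in Sabouraud's glucose broth; final inocula 1 × 10^5 cells/mL (yeast) or 1 × 10^5 conidia/mL (mold and dermatophyte).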

[2] = system: Trichophyton benhamiae; assay: In vitro antifungal activity against Trichophyton asteroides; summary of the method: as §1
[3] = system: Candida albicans; assay: Minimum effective concentration for inhibition of pseudomycelium formation in Candida albicans; conditions: for minimal effective concentration: Candida albicans, read-out: MEC
Summary of the method: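 C. albicans KE-2 (clinical isolate) at a final 1 × 10^6 yeast cells/mL in EMEM with 20% calf serum; compounds diluted by the same microtiter system as for MICs. After incubation, wells were Giemsa-stained (5% in phosphate buffer) and read by microscope. MEC is the lowest concentration preventing typical pseudomycelium formation.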

[4] = system: Aspergillus fumigatus; assay: In vitro antifungal activity against Aspergillus fumigatus; summary of the method: as §1
[5] = Candida albicans, read-out: MIC
[6] = Trichophyton benhamiae, read-out: MIC
[7] = Aspergillus fumigatus, read-out: MIC

Row | MIC [1, 5] | MIC [2, 6] | MIC [4, 7] | MIC [2] | MIC [4] | MIC [1] | Compound | minimal effective concentration [3] | MEC [3]
1 | > 100 µg/mL | 0.2 µg/mL (≈ 0.532 µM) | 12.5 µg/mL (≈ 33.2 µM) | – | – | – | Clc1ccc([C@@]2(Cn3cncn3)OCO[C@@H]2c2ccccc2)c(Cl)c1 | 0.08 µg/mL | –
2 | – | – | – | 0.1 µg/mL (≈ 0.266 µM) | 25 µg/mL (≈ 66.5 µM) | – | CCC(O)(c1ccc(F)cc1)C(O)(Cn1cncn1)c1ccc(Cl)cc1 (stereo in doubt; 170) | – | 0.04 µg/mL
3 | – | – | – | 1.6 µg/mL (≈ 5.41 µM) | – | – | CCCC(O)C(O)(Cn1cncn1)c1ccc(Cl)cc1 (stereo in doubt; 106) | – | 0.16 µg/mL
4 | > 100 µg/mL | 0.8 µg/mL (≈ 2.21 µM) | > 100 µg/mL | – | – | – | O=C(c1ccc(Cl)cc1)C(O)(Cn1cncn1)c1ccccc1Cl (configuration not stated) | 10 µg/mL | –
5 | 100 µg/mL (≈ 292 µM) | 0.1 µg/mL (≈ 0.292 µM) | 50 µg/mL (≈ 146 µM) | – | – | – | CCCCC(O)(Cn1cncn1)C(=O)c1ccc(Cl)cc1Cl (configuration not stated) | 0.31 µg/mL | –
6 | > 100 µg/mL | 0.1 µg/mL (≈ 0.254 µM) | > 100 µg/mL | – | – | – | Fc1ccc([C@H]2OCO[C@]2(Cn2cncn2)c2ccc(Cl)cc2Cl)cc1 | 0.31 µg/mL | –
7 | 50 µg/mL (≈ 138 µM) | 0.39 µg/mL (≈ 1.08 µM) | > 100 µg/mL | – | – | – | O=C(c1ccc(Cl)cc1)C(O)(Cn1cncn1)c1ccc(Cl)cc1 (configuration not stated) | 20 µg/mL | –
8 | > 100 µg/mL | > 100 µg/mL | > 100 µg/mL | – | – | – | O=C(c1ccc(F)cc1)C(O)(Cn1cnnc1)c1ccc(Cl)cc1Cl (configuration not stated) | > 20 µg/mL | –
9 | > 100 µg/mL | 0.1 µg/mL (≈ 0.277 µM) | 100 µg/mL (≈ 277 µM) | – | – | – | CC(O)(c1ccc(F)cc1)C(O)(Cn1ccnc1)c1ccccc1Cl (configuration not stated) | 1.25 µg/mL | –
10 | > 100 µg/mL | 3.13 µg/mL (≈ 8.64 µM) | > 100 µg/mL | – | – | – | O=C(c1cccc(Cl)c1)C(O)(Cn1cncn1)c1cccc(Cl)c1 (configuration not stated) | > 20 µg/mL | –
11 | > 100 µg/mL | – | – | 0.1 µg/mL (≈ 0.251 µM) | 25 µg/mL (≈ 62.7 µM) | – | OC(c1ccc(Cl)cc1)C(O)(Cn1cncn1)c1ccc(Cl)cc1Cl (stereo in doubt; 108) | – | 0.04 µg/mL
12 | > 100 µg/mL | > 100 µg/mL | > 100 µg/mL | – | – | – | OC(Cc1ccc(Cl)cc1)(c1ccc(F)cc1)C(O)(Cn1cncn1)c1ccc(Cl)cc1 (configuration not stated) | 20 µg/mL | –
13 | > 100 µg/mL | 1.6 µg/mL (≈ 4.43 µM) | > 100 µg/mL | – | – | – | CC(O)(c1ccc(Cl)cc1)C(O)(Cn1ccnc1)c1ccc(F)cc1 (configuration not stated) | 10 µg/mL | –
14 | > 100 µg/mL | 0.1 µg/mL (≈ 0.264 µM) | 12.5 µg/mL (≈ 33 µM) | – | – | – | CC(O)(c1ccccc1)C(O)(Cn1cncn1)c1ccc(Cl)cc1Cl (stereo in doubt; 166) | 0.04 µg/mL | –
15 | > 100 µg/mL | 25 µg/mL (≈ 58 µM) | > 100 µg/mL | – | – | – | O=C(c1ccc(Cl)cc1Cl)C(O)(Cn1cnnc1)c1ccc(Cl)cc1Cl (configuration not stated) | > 20 µg/mL | –
16 | > 100 µg/mL | > 100 µg/mL | > 100 µg/mL | – | – | – | O=C(c1ccccc1)C(O)(Cn1cnnc1)c1ccccc1 (configuration not stated) | > 20 µg/mL | –
17 | > 100 µg/mL | 100 µg/mL (≈ 366 µM) | > 100 µg/mL | – | – | – | O=C(c1ccco1)C(O)(Cn1cncn1)c1ccco1 (configuration not stated) | > 20 µg/mL | –
18 | 50 µg/mL (≈ 122 µM) | 0.1 µg/mL (≈ 0.243 µM) | 0.2 µg/mL (≈ 0.487 µM) | – | – | – | Clc1ccc([C@H]2OCO[C@]2(Cn2cncn2)c2ccc(Cl)cc2Cl)cc1 | 0.02 µg/mL | –

Row | MIC [1, 5] | MIC [2, 6] | MIC [4, 7] | MIC [2] | MIC [4] | MIC [1] | Compound | minimal effective concentration [3] | MEC [3]
19 | > 100 µg/mL | 0.1 µg/mL (≈ 0.244 µM) | 50 µg/mL (≈ 122 µM) | – | – | – | O=S1O[C@H](c2ccccc2)[C@@](Cn2cncn2)(c2ccc(Cl)cc2Cl)O1 (some centres not stated) | 0.04 µg/mL | –
20 | > 100 µg/mL | 0.1 µg/mL (≈ 0.225 µM) | > 100 µg/mL | – | – | – | O=S1O[C@H](c2ccc(Cl)cc2)[C@](Cn2cncn2)(c2ccc(Cl)cc2Cl)O1 (some centres not stated) | 0.02 µg/mL | –
21 | > 100 µg/mL | 3.1 µg/mL (≈ 8.68 µM) | > 100 µg/mL | – | – | – | O=C1O[C@H](c2ccc(F)cc2)[C@@](Cn2cncn2)(c2ccc(F)cc2)O1 | 2.5 µg/mL | –
22 | > 100 µg/mL | 6.3 µg/mL (≈ 19.6 µM) | > 100 µg/mL | – | – | – | CC(C)[C@H]1OC(=O)O[C@@]1(Cn1cncn1)c1ccc(Cl)cc1 | 0.63 µg/mL | –
23 | – | – | – | 0.1 µg/mL (≈ 0.242 µM) | 50 µg/mL (≈ 121 µM) | 50 µg/mL (≈ 121 µM) | CC(O)(c1ccc(Cl)cc1)C(O)(Cn1cncn1)c1ccc(Cl)cc1Cl (stereo in doubt; 176) | – | 0.63 µg/mL
24 | 50 µg/mL (≈ 132 µM) | – | > 100 µg/mL | 0.8 µg/mL (≈ 2.11 µM) | – | – | CC(O)(c1ccc(Cl)cc1)C(O)(Cn1cncn1)c1ccc(Cl)cc1 (stereo in doubt; 194) | – | 2.5 µg/mL
25 | > 100 µg/mL | 6.3 µg/mL (≈ 17.7 µM) | > 100 µg/mL | – | – | – | O=C1O[C@H](c2ccccc2)[C@@](Cn2cncn2)(c2ccccc2Cl)O1 | 0.31 µg/mL | –
26 | – | – | – | 0.1 µg/mL (≈ 0.276 µM) | 6.3 µg/mL (≈ 17.4 µM) | – | CC(O)(c1ccc(F)cc1)C(O)(Cn1cncn1)c1ccccc1Cl (stereo in doubt; 181) | – | 1.25 µg/mL
27 | > 100 µg/mL | 0.4 µg/mL (≈ 1.3 µM) | 50 µg/mL (≈ 162 µM) | – | – | – | CCCCC(O)(Cn1cncn1)C(=O)c1ccccc1Cl (configuration not stated) | 0.63 µg/mL | –
28 | – | – | – | 0.1 µg/mL (≈ 0.235 µM) | – | – | O=C1O[C@H](c2ccc(Cl)cc2)[C@](Cn2cncn2)(c2ccc(Cl)cc2Cl)O1 | – | 0.08 µg/mL
29 | – | – | – | 0.1 µg/mL (≈ 0.29 µM) | 25 µg/mL (≈ 72.6 µM) | – | CC(C)C(C)(O)C(O)(Cn1cncn1)c1ccc(Cl)cc1Cl (stereo in doubt; 168) | – | 0.04 µg/mL
30 | – | – | – | 0.2 µg/mL (≈ 0.471 µM) | – | – | O=C1O[C@H](c2ccc(Cl)cc2)[C@@](Cn2cncn2)(c2ccc(Cl)cc2Cl)O1 (stereo in doubt; 129) | – | 0.04 µg/mL
31 | – | – | – | 6.3 µg/mL (≈ 18.1 µM) | – | 50 µg/mL (≈ 144 µM) | OC(c1ccc(F)cc1)C(O)(Cn1cncn1)c1ccc(Cl)cc1 (stereo in doubt; 104) | – | 2.5 µg/mL
32 | – | – | – | 0.8 µg/mL (≈ 2.47 µM) | 50 µg/mL (≈ 154 µM) | – | CCCCC(O)(Cn1cncn1)C(C)(O)c1ccc(Cl)cc1 (stereo in doubt; 190) | – | 2.5 µg/mL
33 | – | – | – | 0.39 µg/mL (≈ 1.07 µM) | – | 50 µg/mL (≈ 137 µM) | OC(c1ccc(Cl)cc1)C(O)(Cn1cncn1)c1ccc(Cl)cc1 (stereo in doubt; 88) | – | 1.25 µg/mL
34 | – | – | – | 0.2 µg/mL (≈ 0.495 µM) | >100 µg/mL | – | CCCCC(O)(c1ccc(F)cc1)C(O)(Cn1cncn1)c1ccccc1Cl (stereo in doubt; 188) | – | 2.5 µg/mL
35 | – | – | – | >100 µg/mL | – | – | OC(Cn1cncn1)(c1ccc(F)cc1)C(O)(c1ccccc1)c1ccc(F)cc1 (stereo in doubt; 164) | – | –
36 | – | – | – | 6.3 µg/mL (≈ 21.3 µM) | – | – | CC(C)C(O)C(O)(Cn1cncn1)c1ccc(Cl)cc1 (stereo in doubt; 101) | – | 0.63 µg/mL

Row | Compound | MIC [1, 5] | MIC [2, 6] | MIC [4, 7] | MIC [2] | MIC [4] | MIC [1] | minimal effective concentration [3] | MEC [3]
37 | CC(O)(c1ccc(F)cc1)C(O)(Cn1cncn1)c1ccc(F)cc1 (stereo in doubt; 161) | > 100 µg/mL | 0.2 µg/mL (≈ 0.579 µM) | – | – | 100 µg/mL (≈ 290 µM) | – | – | 2.5 µg/mL
38 | CC(C)C(=O)C(O)(Cn1cncn1)c1ccc(Cl)cc1 (stereo in doubt; 13) | – | – | – | – | 12.5 µg/mL (≈ 42.6 µM) | >100 µg/mL | – | 0.08 µg/mL
39 | CC(O)(c1ccc(F)cc1)C(O)(Cn1cncn1)c1ccc(Cl)cc1 (stereo in doubt; 163) | 100 µg/mL (≈ 276 µM) | 0.2 µg/mL (≈ 0.553 µM) | > 100 µg/mL | – | – | – | – | 0.63 µg/mL
